# The list is not random: actives were taken first. Their share in the collection is about 4.8%.
# Efflux pump inh – inhibitors of Candida efflux pumps in yeast, primary screen, S. cerevisiae, Nile Red, multiplex; S. cerevisiae Candida pump triplex; inhibition, % at 10 µM; 330,000 tested, 0.44% active; AID 485275, 2010;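 active = plate passing quality check with inhibition over a set limit, or well fluorescence over plate mean plus 4 SD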;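 note: Nile Red retained in pooled yeast measured as flow cytometry median fluorescence; 0% = buffer negative control and 100% = Enniatin B positive control; higher means more Nile Red kept so more efflux inhibition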
# WT yeast gro inh – growth inhibition of WT strain, primary screen, mitochondrial fusion inhibitor project, WT and mutant strains, chemical genetic | AID 1362, 2008 | inhibition, % at 10 µM | mitochondrial fusion phenotypic screen | 190,000 tested, 2.1% active; in the data active = inhibition above about 58%; tested in S. cerevisiae
# SUMO Mot1 rescue – yeast Mot1-301 growth rescue at high temperature, primary screen, SUMOylation pathway inhibitor project, S. cerevisiae, ATP luminescence, 38.5C. growth rescue, % at 18.8 µM. AID 2716, 2010. 320,000 tested, 1% active. S. cerevisiae Mot1-301 growth rescue; percent above DMSO median, 100 means doubled;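 active = every valid replicate shows activation above 250% relative to neutral control wells; inactive = the rest, any valid replicate at or below 250%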;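 note: OY570 slx delta 5 strain wells were the positive control but not used for scaling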
# CSC inhib – cancer stem cell viability inhibitors, primary screen, luminescence | cancer stem cell-like cells viability | inhibition, % at 7.5 µM | 300,000 tested, 1.1% active | AID 2717, 2010; in the data active = inhibition above about 75%; inconclusive = no clear call, values can overlap the other calls; tested in HMLE shEcad cells
# Beta cell apopt – inhibitors of cytokine-induced beta cell apoptosis, primary screen, luminescence | INS-1E cytokine-induced death, ATP luminescence, 48 h; percent of positive-control rescue, neutral wells zero | protection from apoptosis, % (concentration not given with the values) | 300,000 tested, 0.8% active | AID 435005, 2010;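 active = Every replicate reaches about 75%, or at least half do and their mean reaches it too, limit read from the data; inconclusive = At least half of replicates reach the limit but their mean does not; inactive = Under half of replicates reach the limit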;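 note: 0% = cytokine-treated negative control wells and 100% = positive control rescue; higher means more ATP so stronger rescue from cytokine killing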
# T cruzi repl – inhibitors of intracellular T. cruzi growth, primary screen, luminescence, NIH3T3 host cells; T. cruzi beta-gal in NIH3T3, 90 h; inhibition, % (test concentration not listed); 300,000 tested, 1.4% active; AID 1885, 2009;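 active = mean inhibition across valid replicates above about 55%, limit read from the data; inconclusive = mean below that limit but half or more replicates reach it; inactive = mean below it, under half of replicates reach it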;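 note: signal also drops with host cell toxicity which is not excluded here; 0% = plate median of DMSO wells and 100% = zero luminescence signal; higher percent means less beta-gal luminescence so fewer parasites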
#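 Incubation – ≥90 h infection period, 3 h prior cell attachment · System – NIH/3T3 fibroblasts plus reporter T. cruzi · Doses – compound pinned at 50 nL/well, DMSO · Read-out basis – percent inhibition of parasite-derived β-gal signal · Signal – luminescent β-galactosidase signal after 60 min lysis · Also added – 5000 T. cruzi trypomastigotes/well · Medium – Low-serum DMEM with 2% FBS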
# The depositor's hits bear a star; u = inconclusive; x = no result shown.
SMILES,Efflux pump inh,WT yeast gro inh,SUMO Mot1 rescue,CSC inhib,Beta cell apopt,T cruzi repl
S=C(NCCc1ccccc1)NC1CCCCCC1,0.0,68.2*,-2.0,-2.1,3.1,-19.1
CN1c2ccc([N+](=O)[O-])cc2N(C)C1(C)c1ccccc1 (configuration not stated),0.1,x,64.8,7.7,10.0,57.5*
O=C(Cn1cc(C(F)(F)F)ccc1=O)NCC1CCCO1 (configuration not stated),-0.1,x,-2.2,-6.9,-3.9,x
O=c1c(/C=N/OCc2ccc(Cl)cc2Cl)c[nH]n1-c1cccc(Cl)n1,0.0,55.9,72.0,93.5*,-1.9,12.2
CCc1ccccc1N(C(=O)c1snc(C(N)=O)c1N)C(C(=O)NCC1CCCO1)c1ccc(C)o1 (configuration not stated),-0.3,x,3.1,3.0,-7.4,3.8
c1ccc(C2=Nn3c(nnc3-c3cc(-c4ccccc4)n[nH]3)SC2)cc1,0.1,-0.8,-2.5,20.1,x,25.6
CC(C)c1cccc(C(C)C)c1OC(=O)[C@H]1OC(c2ccc(Br)cc2)=C[C@@H]1c1ccc(Br)cc1,0.8*,x,2.9,111.1*,15.7,x
CCN(CC)CCn1c(=N)n(CC(O)COc2ccccc2)c2ccccc21 (configuration not stated),0.1,x,13.1,-2.7,12.0,-6.3
Cc1sc2ncnc(N3CCC(C(=O)Nc4nc(-c5cccs5)cs4)CC3)c2c1C,0.2,x,22.1,-1.0,31.0,63.7*
O=C(Oc1c(Cl)cc(Cl)c2cccnc12)c1cccc([N+](=O)[O-])c1,-8.5,56.4,235.3,176.8*,65.1,26.7
O=C(NCC1CCCC(CNC(=O)Nc2ccc(Cl)cn2)C1)Nc1ccc(Cl)cn1 (configuration not stated),0.2,x,-4.9,-5.1,29.5,59.8*
O=S(=O)(c1ccc(N2CCOCC2)nc1)N(Cc1ccccn1)Cc1ccccn1,0.0,x,10.1,-5.4,-6.0,-1.5
O=C(N/N=C/c1ccc(Cl)cc1Cl)c1ccncc1,0.3,x,6.5,-18.2,2.0,-3.7
COc1cc(OC)cc(-c2nnc(SCc3ccc(C(=O)O)cc3)o2)c1,-0.1,x,-23.5,-8.4,4.1,-3.3
COc1cc(NS(C)(=O)=O)ccc1Nc1c2ccccc2nc2ccccc12,-0.1,x,12.4,102.0*,69.1,x
N#CC1=C(N)Oc2c(ccc3cccnc23)C1c1cccnc1 (configuration not stated),-0.1,6.5,-13.0,68.0,98.7*,11.3
COc1ccc(/C=N/NC(=O)c2ccn[nH]2)cc1COc1ccc(Cl)cc1Cl,0.1,72.7*,15.6,60.5,4.3,16.5
Cc1ccc2nc(Cl)c(/C=N/NC(=O)c3ccccc3O)cc2c1,-0.5,61.6*,0.6,6.2,-2.5,-15.4
COC(=O)c1c(C(=O)OC)c(-c2ccc(Cl)cc2)n2c1CS(=O)(=O)C2,0.1,-2.7,98.2,-8.2,-0.4,5.4
Cc1ccc(NC(=S)NCCSc2ccc(Cl)cc2)c(C)c1,-0.5,73.3*,-2.9,31.5,4.8,45.3
COC(=O)CC1C(=O)NCCN1C(=S)Nc1ccc(F)cc1 (configuration not stated),-0.1,x,-2.9,6.4,-2.8,-1.3
COc1ccc(N2C(=O)CSC2c2ccccc2F)c(OC)c1 (configuration not stated),-0.2,x,-18.0,-4.9,-3.7,-11.6
COc1ccc(CCNc2cc(N3CCN(C(=O)c4ccccc4F)CC3)ccc2[N+](=O)[O-])cc1OC,0.1,14.8,1.5,23.0,103.7*,11.3
COC(=O)c1ccc(NC(=O)c2cn(-c3ccccc3)nc2-c2ccncc2)cc1,-0.1,14.4,42.9,0.4,-1.7,56.3*
CN1CCN(c2ccc(C(=O)c3ccccc3)cc2[N+](=O)[O-])CC1,-0.6,21.7,-4.3,83.2*,-6.0,56.2*
SMILES,Efflux pump inh,WT yeast gro inh,SUMO Mot1 rescue,CSC inhib,Beta cell apopt,T cruzi repl
CCn1c(C(=O)O)c(CC(=O)Nc2cccc(C(F)(F)F)c2)c2ccccc21,0.0,x,-18.3,u,-4.1,-0.3
NC(=O)C1CCN(C2=C(Cl)C(=O)c3ccccc3C2=O)CC1,0.1,13.4,-15.4,85.3*,14.8,59.0*
Cn1c(CCC(=O)Nc2cc(S(C)(=O)=O)ccc2Cl)nc2cc(S(=O)(=O)N3CCOCC3)ccc21,-0.3,x,-16.2,-0.7,-1.2,-7.1
COc1ccc(N2CCN(C(=O)CCCN3C(=O)c4cccc5cccc(c45)C3=O)CC2)cc1,-0.1,x,4.5,-11.7,9.3,74.8*
Cc1cccc(OCCCC(=O)Nc2ccc3c(c2)OCO3)c1,-0.2,73.7*,2.5,15.3,2.4,-2.8
CC(C)(C)c1ccc(OCCCNCc2ccccc2)cc1,0.3,87.0*,1.6,25.5,7.6,19.5
COc1ccc(NS(=O)(=O)c2ccc(-c3cnc(C4CC4)o3)cc2)cc1OC,0.0,x,4.1,62.2,92.5*,-33.9
c1ccc(-c2nc(-c3ccccn3)no2)cc1,0.0,41.9,-41.9,51.0,40.1,-13.6
CCN1CCN(Cc2ccc(NC(=O)c3cc(NC(=O)c4cncc(-c5cccs5)c4)cc(OC)c3)cc2C(F)(F)F)CC1,-0.1,x,-31.2,123.8*,6.7,27.1
CN(C)CC(CCC(CN(C)C)C(=O)c1ccccc1)C(=O)c1ccccc1 (configuration not stated),x,x,x,x,x,70.8*
CC(=O)NC1(C(F)(F)F)C(=O)Nc2c1c(=O)[nH]c(=O)n2Cc1ccco1 (configuration not stated),0.0,-10.9,8.3,-7.3,1.7,-5.5
Cc1cc(C(=O)CSc2nc3ccccc3c(=O)n2C)c(C)n1Cc1ccc2c(c1)OCO2,0.0,3.7,-15.5,20.7,99.4*,49.4
Cc1ccc(/C=c2/sc3nnc(-c4ccccc4Cl)n3c2=O)o1,0.0,4.8,-3.6,-5.7,-6.4,-27.2
CC(=O)Nc1ccc(OCC(O)Cn2c3ccccc3c3ccccc32)c(C)c1 (configuration not stated),0.0,5.5,7.0,77.6*,10.3,55.8*
CCOC(=O)c1c(C)[nH]c(C(=O)COC(=O)CNC(=O)c2ccc(Cl)cc2Cl)c1C,-0.1,-5.8,-6.7,-5.5,-2.9,-7.7
Oc1cccc2c(NC(=S)Nc3ccc(SC(F)F)cc3)cccc12,0.0,65.0*,4.0,-13.8,-2.9,-3.0
COc1ccc(CNC(=O)c2nc(S(=O)(=O)Cc3ccccc3)ncc2Cl)cc1,0.2,x,19.2,-7.9,15.5,-16.8
NS(=O)(=O)c1ccc(CCNC(=O)COC(=O)CCc2c[nH]c3ccccc23)cc1,0.2,x,7.0,x,4.3,x
O=C(NC1CCCC1)c1cccc(Cl)c1,0.0,19.9,x,-0.9,-1.3,-7.6
CC(=O)Nc1ccc(NC(=O)c2nc(S(=O)(=O)Cc3ccccc3)ncc2Cl)cc1,0.1,x,0.2,1.4,-24.2,0.1
Cc1sc(NC(=O)CSc2nc(N)cc(N)n2)c(C#N)c1C,0.1,x,318.6*,-3.5,0.0,-14.7
COCCCN1C(=O)c2ccc(C(=O)N3CCN(c4ccccc4OC)CC3)cc2C1=O,-0.2,x,6.5,12.0,-2.4,-12.5

# Bioassay records: PubChem, several laboratories
